# Diaph inh CS: inhibits diaphorase or chemically oxidizes, flagging diaphorase assay artifacts; diaphorase resazurin-to-resorufin fluorescence, NADH, 16 min; bacterial (C. kluyveri) enzyme, not human; inhibition, % at 20 µM; hit rate 0.69% among 190,000; AID 1217;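 active means primary screen inhibition at 20 µM above a set limit, cut at about 50% in these data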;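 further: plate controls were DMSO with full reaction for no effect and wells lacking NADH for full effect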
#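 controls = No-NADH positive control and DMSO neutral control | system = Clostridium kluyveri diaphorase enzyme | timing = reaction incubation of 16 min at room temperature | signal = resorufin fluorescence 544/590 nm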
# Diaphorase act: counter-screen for diaphorase-based assays: diaphorase activators and chemical reducers. hit rate 0.005% among 190,000. activation factor at 20 µM. AID 1229. Diaphorase/resazurin coupled assay, resorufin fluorescence, 16 min; active compounds read high; 1 = vehicle wells, 0 = NADH-free wells;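 active means diaphorase activity raised at least twofold by the compound at 20 µM; inactive means activation factor below 2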
#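 Material: purified diaphorase enzyme from Clostridium kluyveri / Medium: HEPES pH 7.4 buffer with MgCl2 and Tween 20 / Schedule: enzyme reaction of 16 min at room temperature / Measured by: resorufin fluorescence, excitation 544 nm, emission 590 nm / Evaluation: rise in resorufin formation, marking diaphorase activation or chemical reduction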
# FLuc inh counter: Photinus pyralis luciferase inhibition counter-screen. P08659. ATPLite firefly luciferase biochemical luminescence, 10 min. inhibition, % at 10 µM. hit rate 1.5% among 200,000. AID 1006;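 active means inhibition above about 50% when tested at 10 µM, limit read from the data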
# Target sequence (P08659 whole entry, looked up): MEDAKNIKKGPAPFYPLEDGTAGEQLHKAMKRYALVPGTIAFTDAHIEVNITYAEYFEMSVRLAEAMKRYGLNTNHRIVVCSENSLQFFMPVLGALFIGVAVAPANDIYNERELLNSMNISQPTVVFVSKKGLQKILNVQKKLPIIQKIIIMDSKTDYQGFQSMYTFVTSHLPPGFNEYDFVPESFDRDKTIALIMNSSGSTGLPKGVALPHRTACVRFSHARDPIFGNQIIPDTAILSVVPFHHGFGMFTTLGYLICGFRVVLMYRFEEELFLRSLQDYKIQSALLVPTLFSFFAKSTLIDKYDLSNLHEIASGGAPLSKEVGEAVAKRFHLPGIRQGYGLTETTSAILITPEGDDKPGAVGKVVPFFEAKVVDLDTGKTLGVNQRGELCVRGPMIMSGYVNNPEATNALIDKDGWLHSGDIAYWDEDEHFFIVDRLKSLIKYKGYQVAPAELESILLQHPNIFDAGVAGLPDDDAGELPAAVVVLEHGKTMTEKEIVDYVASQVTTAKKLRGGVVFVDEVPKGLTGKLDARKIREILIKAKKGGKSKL
# G6PDH counter: L. mesenteroides G6PDH inhibition counter-screen; Purified L. mesenteroides G6PDH, diaphorase/resazurin coupled fluorescence, 45 min; inhibition, % at 5 µM; hit rate 0.12% among 200,000; in the data active means inhibition above about 50%
# FLuc act counter: affects firefly luciferase, flagging false hits in luciferase stimulation screens. P08659. ATPlite luciferase biochemical, luminescence, 10 min; 0 = ATP-free wells, 1 = DMSO control. activation factor at 10 µM. 200,000 tested, under 10 active;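 active means luciferase activation factor, scaled between plate controls, of at least 2 with compound at 10 µM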
#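 Material: luciferase plus luciferin reagent, cell-free. Medium: PBS buffer for ATP. Also added: ATP substrate, dispensed from a 10.24 µM working solution in PBS. Doses: test compounds dosed from 2 mM stocks in 100% DMSO. Incubation: 10 min post-reagent at room temperature. Technique: light output (luminescence). Read-out basis: luminescence gain marking luciferase activators.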
# Active calls of the source: *. Rows were chosen to be rich in hits. Some 2.3% of all compounds tested hit in one or more screens of this group.
SMILES,Diaph inh CS,Diaphorase act,FLuc inh counter,G6PDH counter,FLuc act counter
N/C(=N\OC(=O)c1cc(Cl)ccc1Cl)c1ccccn1,-6.2,1.1,74.9*,4.7,0.3
Cc1ccc2nc(/C=C/c3cccc(F)c3)ccc2c1,21.9,0.8,51.7*,5.1,0.5
O=C(N/N=C/c1ccc([N+](=O)[O-])cc1)c1ccc2nc[nH]c2c1,-9.9,1.1,14.3,-5.4,0.9
Oc1ccc(/C=N/Nc2cc(N3CCOCC3)nc(N3CCOCC3)n2)cc1O,63.7*,0.4,-1.2,37.2,1
CCOC(=O)c1c(C)[nH]c(C=C2C(=O)CCCC2=O)c1O,19.5,0.8,-7.1,9.0,1.1
COc1ccc2c(c1)CC/C(=C\Nc1ccc3c(c1)OCO3)C2=O,81.6*,0.2,68.3*,59.2*,0.3
Cc1ccc(-c2nc(NCc3cccnc3)c3ccccc3n2)cc1,10.1,0.9,-3.6,-14.9,1
Cc1ccc(NC(=O)CN(C)S(=O)(=O)c2cccc3nsnc23)cc1Cl,17.4,0.8,-8.7,-31.9,1.1
O=C(C1=C[C@@H](C2CCCCC2)C[C@@H](OCc2ccc(CO)cc2)O1)N1CCN(Cc2ccccc2)CC1,30.5,0.7,-4.4,11.1,1
COc1cc2[nH]c(=O)n(CCC(=O)N3CC=C(c4ccccc4)CC3)c(=O)c2cc1OC,19.8,0.8,-5.6,-2.0,1.1
Cc1nc2c(C(=O)NCCc3ccccc3)c[nH]n2c(=O)c1Cl,79.2*,0.2,-8.1,14.0,1.1
Oc1ccc(C=Nc2ccc(N3CCOCC3)cc2)c(O)c1,15.0,0.8,77.8*,0.8,0.2
Cc1nc(N2CCOCC2)[nH]c(=O)c1C,-1.5,1,0.0,0.7,1
O=C(N/N=C/c1ccccc1C(F)(F)F)c1ccc(O)cc1,11.9,0.9,55.4*,-2.6,0.4
O=C(Nc1ccc(NC(=O)C2CCCCC2)cn1)c1ccco1,4.2,1,86.1*,16.1,0.1
O=C(N=Nc1ccc(NOC(=O)c2ccccc2Br)cc1)c1ccccc1O,64.7*,0.4,61.2*,-2.0,0.4
COc1cccc(-c2noc(-c3ccc(Cl)nc3)n2)c1,3.7,1,31.2,-3.9,0.7
Cc1ccc(Nc2nc3ccccc3s2)c(C)c1,22.4,0.8,65.6*,2.8,0.3
C(=N\Nc1ccccn1)/c1ccc(N2CCOCC2)cc1,-0.4,1,74.3*,7.5,0.3
O=C(CCCn1c(=O)[nH]c2ccc(Br)cc2c1=O)NCc1ccc(Cl)cc1,-3.7,1,0.7,7.6,1
Cc1cc(C=C2C(=O)c3ccccc3C2=O)c(C)n1-c1ccccc1,10.8,0.9,90.5*,1.1,0.1
C=CCNC1=C(Cl)C(=O)c2ccccc2C1=O,3.9,1,1.3,41.9,1
CCOC(=O)c1c(NC(=O)C2C3C=CC(C3)C2C(=O)O)sc2c1CCC(CC)C2 (configuration not stated),15.9,0.8,-0.2,1.9,1
O=C(NC(=S)Nc1ccc(Br)cn1)c1cccs1,0.0,1,71.6*,6.2,0.3
O=C(Nc1ccccc1)Nc1ccc2ocnc2c1,7.8,0.9,60.9*,2.2,0.4
SMILES,Diaph inh CS,Diaphorase act,FLuc inh counter,G6PDH counter,FLuc act counter
O=[N+]([O-])c1ccccc1N/N=C1\CC2CC=CC12 (configuration not stated),61.4*,0.4,8.1,-0.8,0.9
Brc1ccc2nc(-c3c[nH]c4ccccc34)cn2c1,17.3,0.8,58.2*,-0.6,0.4
CCCOc1ccc(/C=c2\sc3nc(-c4ccco4)nn3c2=O)cc1OCC,10.3,0.9,-0.1,-56.3,1
c1ccc(CC2CCN(C3=Nc4cccc5cccc3c45)CC2)cc1,26.0,0.7,14.7,-35.4,0.9
CCOC(=O)c1sc(NC(=O)Nc2ccccc2F)nc1C,2.4,1,84.3*,-5.5,0.2
Cc1cc(/C=C2\Cc3ccccc3C2=O)c(C)n1-c1ccccc1,4.9,1,90.9*,8.1,0.1
Nc1ccc2oc(-c3ccccn3)nc2c1,5.3,0.9,57.5*,17.7,0.4
COCCCNC(=O)C12CCC(C)(C(=O)C1)C2(C)C (configuration not stated),6.8,0.9,-5.9,-0.7,1.1
CC(=O)N1CCN(c2ccc(NC(=O)c3ccc(C)cc3)cc2)CC1,-6.5,1.1,-2.0,0.5,1
Cc1ccc(/C=C/C(=O)Nc2sc3c(c2C#N)CCCC3)o1,5.2,0.9,-5.3,-12.8,1.1
c1ccc(-c2ncc3c(ccc4ccccc43)n2)cc1,8.4,0.9,89.2*,7.3,0.1
COc1ccc(C(=O)N=c2nc3ccccn3s2)cc1,10.9,0.9,96.6*,-3.1,0
Cc1c(Cl)c(C(=O)N2CCCC2)nn1C,1.9,1,-5.0,0.3,1.1
Cc1ccccc1NC(=S)NNC(=O)c1csc2c1CCC(C)C2 (configuration not stated),-4.4,1,60.1*,-3.5,0.4
Cc1[nH]c2ccc(CNS(=O)(=O)c3ccc(S(=O)(=O)N4CCOCC4)cc3)cc2c1C,28.4,0.7,-4.4,-0.4,1
N/C(=N\OC(=O)c1ccccc1)c1ccccn1,9.9,0.9,96.0*,22.9,0
CC(=O)N1CCc2cc(NC(=O)c3ccc(C)cc3)ccc21,11.1,0.9,73.3*,-28.8,0.3
O=C(O)c1ncc(-c2ccccc2)cn1,7.5,0.9,-3.6,8.4,1
N/C(=N\OC(=O)c1cccc2ccccc12)c1cccc([N+](=O)[O-])c1,22.2,0.8,2.0,11.5,1
Cc1cc(/C=C2/SC(=O)N(CC(=O)N3CCOCC3)C2=O)c(C)n1-c1ccccc1F,4.9,1,86.7*,-23.6,0.1
CCc1nnc(NC(=O)c2ccc(Cl)nc2)s1,12.5,0.9,53.1*,4.0,0.5
O=C1/C(=C/Nc2ccc3c(c2)OCO3)CCc2ccccc21,74.8*,0.3,94.5*,53.1*,0.1
CN(C)c1ccc(N=Nc2ccccc2C(=O)OCC(=O)N(C)C2CCCCC2)cc1,11.6,0.9,68.5*,-13.5,0.3
O=C1c2ccccc2C(Nc2ccc(S(=O)(=O)N3CCOCC3)cc2)N1Cc1ccco1 (configuration not stated),24.7,0.8,-2.1,9.8,1
CCCCOC(=O)c1ccc(NC(=O)C(=O)NCc2ccco2)cc1,-1.8,1,-6.4,10.8,1.1
c1ccc(SCc2nc3ccccc3[nH]2)nc1,3.1,1,12.4,4.0,0.9
